SMARCA2 activ: activators of SMARCA2 function; MG213 cells, MMTV-luciferase reporter, dexamethasone, overnight; activation, % at 9.1 µM; 370,000 compounds, 1% hits; in the data active = activation above about 7.8%;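 also: 0% = vehicle wells and 100% = reference activator wells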
Tb MetRS inh: blocks T. brucei methionyl-tRNA synthetase activity. inhibition, % at 11.9 µM. 360,000 compounds, 0.4% hits. purified T. brucei MetRS, ATP depletion, Kinase-Glo luminescence;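 active = inhibition above a per-plate cutoff of the control wells' mean inhibition plus 3 SD, cut at about 5.5% in these data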;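 also: 0% = DMSO wells median and 100% = median of wells with control inhibitor compound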
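Measured by: Kinase-Glo luciferase luminescence reporting remaining unconsumed ATP. Material: purified T. brucei MetRS enzyme. Doses: 11.9 µM compound single dose, 0.9% DMSO. Medium: HEPES buffer containing pyrophosphatase, BSA, spermine, DTT. Times: 15 min preincubation, 2 h reaction, all 25 °C. Reagent: methionine, ATP and bulk E. coli tRNA.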
TAG inh: reduces triacylglycerol accumulation in H9c2 cells; Nile Red lipid (TAG) fluorescence; cells loaded with 200 µM oleic acid; inhibition, % at 12.5 µM; 230,000 compounds, 0.66% hits;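 active = pattern-corrected inhibition of lipid staining of at least 50% with the nuclear-stain viability signal not falling by more than 50%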;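 also: 0% = DMSO wells and 100% = triacsin C control wells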
AHR activator: activates the human aryl hydrocarbon receptor; 320,000 compounds, 2.5% hits; AHR-responsive luciferase reporter cells, luminescence; activation, % at 5 µM; AID 2796; P35869; in the data active = activation above about 47%;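 also: 0% = vehicle wells and 100% = reference agonist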
Efflux pump mplx: antifungal efflux pump inhibition, Nile Red retention; S. cerevisiae Candida pump triplex; inhibition, % at 10 µM; 330,000 compounds, 0.44% hits;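 active = plate passing quality check with inhibition over a set limit, or well fluorescence over plate mean plus 4 SD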;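 also: Nile Red retained in pooled yeast measured as flow cytometry median fluorescence; 0% = buffer negative control and 100% = Enniatin B positive control; higher means more Nile Red kept so more efflux inhibition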
AHR act cf: human AHR activation, confirmation; shares compounds with AHR activator; activation, % at 9 µM; human cells, AHR-responsive luciferase reporter, luminescence; 2,300 compounds, 87% hits; in the data active = activation above about 49%;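 also: HepG2 hepatoma cells carrying a DRE-driven firefly luciferase reporter; 0% = vehicle wells and 100% = reference agonist wells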
PXR counter: counter-screen for AHR activators: human PXR activators; 2,300 compounds, 88% hits; cell-based PXR reporter, luciferase luminescence; activation, % at 11.6 µM; AID 434939; shares compounds with AHR activator; in the data active = activation above about 11%;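 also: human hepatoma DPX-2 cells expressing full-length human PXR; 0% = DMSO and 100% = reference agonist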
Target sequence (O75469 whole entry, looked up): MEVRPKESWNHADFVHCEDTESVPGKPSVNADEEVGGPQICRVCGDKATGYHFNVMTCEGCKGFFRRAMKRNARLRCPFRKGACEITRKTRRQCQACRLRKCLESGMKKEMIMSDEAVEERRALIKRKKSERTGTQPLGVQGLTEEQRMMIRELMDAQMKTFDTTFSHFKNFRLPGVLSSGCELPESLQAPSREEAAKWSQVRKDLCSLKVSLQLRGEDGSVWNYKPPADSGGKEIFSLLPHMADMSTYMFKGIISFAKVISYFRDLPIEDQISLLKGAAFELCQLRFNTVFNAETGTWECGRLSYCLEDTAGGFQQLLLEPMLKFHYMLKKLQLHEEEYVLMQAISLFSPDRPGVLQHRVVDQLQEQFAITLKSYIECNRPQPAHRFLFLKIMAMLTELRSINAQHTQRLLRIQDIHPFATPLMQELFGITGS
The depositor's hits bear a star; / = no result shown. This is a sample that favours compounds with a hit; in the whole collection about 4.1% have one here.

SMILES	SMARCA2 activ	Tb MetRS inh	TAG inh	AHR activator	Efflux pump mplx	AHR act cf	PXR counter
C/C(=N\Nc1ccc([N+](=O)[O-])cc1)c1cc2ccccc2o1	7	0	-14	81*	0	128*	15*
O=C(c1c[nH]c2ccccc12)C(O)C(c1ccccc1)N1CCOCC1 (stereo unspecified)	-1	1	/	10	0	/	/
Fc1cccc2sc(Nc3nnc(-c4ccccc4)o3)nc12	3	1	-25	155*	0	120*	22*
COc1ccc(N=Cc2c(O)[nH]c3ccccc23)cc1	1	0	22	129*	0	67*	18*
CCCCNc1cccc2c1S(=O)(=O)N[C@H](CC(C)C)CO2	-6	/	/	/	/	/	/
Cc1cc(CC(C)C)n(-c2nc3ccccc3c(=O)n2OCc2ccccc2)n1	-2	-1	/	87*	0	99*	74*
CCn1c(=O)cc(OCC(=O)NC2CC2)c2ccccc21	4	0	/	97*	0	84*	25*
CCO[C@@H]1OC(C(=O)N2CCN(Cc3ccccc3)CC2)=C[C@H](c2ccc(Br)cc2)[C@H]1CCCO	-2	0	15	3	/	/	/
Cc1cc(C)cc(NC(=O)NCCCN2CCN(c3ccc(F)cc3)CC2)c1	-5	/	/	/	/	/	/
Cc1ccc(-c2nc3cccnc3s2)cc1NS(=O)(=O)c1ccc2c(c1)OCCO2	1	0	-3	105*	0	73*	104*
CCOc1cc(CCNC(=O)c2cc(-c3ccccc3)c(N3CCOCC3)s2)ccc1OC	-3	/	/	/	/	/	/
CCN(CC)C(=O)CC[C@H]1CC[C@]2(CCCN(Cc3cccc4ccccc34)C2)O1	0	/	/	/	/	/	/
Nc1cccc2c1C(=O)N(CCOc1ccc(F)cc1)C2=O	2	-1	/	98*	0	87*	29*
Fc1ccccc1/C=C/c1ccc2ccccc2n1	4	0	/	89*	0	74*	7
COc1ccc(S[C@]2(C(=O)N3CCN(c4ncccn4)CC3)CC(=O)N(c3ccc(OC)cc3)[C@@H]2c2ccc(OC)cc2)cc1	-3	/	/	/	/	/	/
Cc1ccc(-c2nc3ncccc3o2)cc1NC(=O)C(C)(C)C	-2	0	/	91*	0	91*	32*
COc1cc(C(=O)N/N=c2/sc3ccccc3n2C)cc(OC)c1OC	1	1	-3	171*	0	82*	56*
CCc1ccc2oc(-c3cccc(N)c3)nc2c1	-2	-1	12	83*	0	90*	12*
COc1cc(N)ccc1NC(=O)c1cc2ccccc2o1	5	0	/	107*	0	141*	12*
CC1CCc2nc(NC(=O)C3CC3)sc2C1 (stereo unspecified)	5	0	-11	135*	0	105*	37*
O=C(CN1CCCCCC1)Nc1ccc(Br)cc1	-2	0	/	84*	0	112*	60*
O=c1c(Cl)c(Nc2cccc(Cl)c2)cnn1-c1nc2ccccc2s1	-2	0	/	36	0	/	/
Nn1nnc2ccccc21	-2	-1	-7	-2	0	/	/
Cc1ccc(NC(=S)N2CCN(CCN3C(=O)c4cccc5cccc(c45)C3=O)CC2)cc1	5	-1	35	107*	0	110*	57*
S=C(NNc1ccc2ccccc2c1)NC1CCCCC1	5	-1	/	108*	0	90*	99*
SMILES	SMARCA2 activ	Tb MetRS inh	TAG inh	AHR activator	Efflux pump mplx	AHR act cf	PXR counter
N#Cc1c(-c2ccc(Br)cc2)cc(-c2cccnc2)nc1N	-3	-1	/	93*	-1	73*	18*
CC(C)(C)OC(=O)/C=C/[C@@H](CC1CCCC1)Sc1ccc(C(C)(C)C)cc1	1	/	/	/	/	/	/
CCn1nc(C(=O)Nc2ccccc2C)c(Cl)c1Cl	0	0	7	90*	0	26	17*
Cc1ccc2nc(-c3cccc(N)c3)oc2c1	0	-2	/	17	0	/	/
COc1ccc(C2=NS(=O)(=O)N(C)C(C(=O)Nc3ccc4c(c3)OCO4)=C2)cc1	-6	0	-29	35	0	/	/
C/C(=N\NC(=O)c1c[nH]c2ccccc12)c1ccc(C)o1	3	2	/	82*	0	119*	17*
O=C(Nc1ccc(Cl)cn1)c1ccccc1F	7	0	-15	148*	0	77*	21*
O=C(NCCc1ccncc1)Nc1cccc(Cl)c1	0	1	-2	90*	0	56*	17*
CN[C@H]1C[C@H]2c3[nH]c4c(-c5cccc(C)c5)cccc4c3CCN2C(=O)[C@H]1[C@H](C)O	-2	/	/	/	/	/	/
O=C(Cc1c[nH]c2ccccc12)Nc1ccc(Nc2cccnc2)c(-c2cccc(Cl)c2)c1	-1	/	/	/	/	/	/
Nc1[nH]c2cc(C(F)(F)F)ccc2c1C(=O)NCc1ccc(F)cc1	-2	/	/	/	/	/	/
Cc1cccc([N+](=O)[O-])c1NC(=O)COC(=O)C1CCCO1 (stereo unspecified)	-3	0	1	1	0	/	/
COc1ccc(-c2nnc(SCC(=O)Nc3ccc(S(=O)(=O)Nc4nccs4)cc3)n2-c2ccc(OC)cc2)cc1	-2	/	/	/	/	/	/
Cc1c(C(=O)Nc2ccccn2)oc2ccccc12	4	-1	/	115*	0	212*	21*
CCOC(=O)c1cc(C)n(Cc2cccc(OC)c2OC)c1C	-9	-1	2	2	0	/	/
CN(C)CCCN1C(=O)c2cccc3cccc(c23)C1=O	6	1	/	141*	0	163*	/
Cc1cc(C(=O)N2CCc3c([nH]c4ccccc34)C2c2cccc(Cl)c2)nn1C (stereo unspecified)	-2	1	8	41	0	/	/
O=C(Nc1ccc(Cl)cn1)c1cc2ccccc2o1	2	-3	-20	110*	0	72*	8
Cn1c(=O)oc2cc(S(=O)(=O)N3CCN(CCO)CC3)ccc21	3	/	/	/	/	/	/
O=C1/C(=C\c2ccccn2)SC(=S)N1Nc1ncc(C(F)(F)F)cc1Cl	/	0	/	17	0	/	/
COC(=O)[C@]12C[C@H](CC(=O)NCc3ccc(OC)c(OC)c3)C(=O)N(Cc3ccco3)C1=C[C@H](C1CCCC1)O[C@@H]2C	-2	/	/	/	/	/	/
Cc1[nH]nc2c1C(c1ccccc1)N(Cc1ccccc1)C2=O (stereo unspecified)	0	/	/	/	/	/	/
CSc1nsc(N/N=C/c2ccc3c(c2)OCO3)c1C#N	6	-1	-1	117*	0	81*	27*
Cn1c(Cc2cccs2)nnc1SCC(=O)Nc1ccc(OCc2ccccc2)cc1	7	/	/	/	/	/	/
COc1ccc(C)cc1NC(=O)C(OC(=O)C1=NNC(=O)CC1)c1ccccc1 (stereo unspecified)	-3	0	-13	83*	0	99*	36*
COC(=O)C[C@@H]1CC[C@@H]2[C@@H](COc3ccc(NC(=O)Nc4ccccc4)cc3C(=O)N2C)O1	-1	/	/	/	/	/	/
Cc1cc(N2CCN(CC(C)(C)O)C[C@H]2C)ccc1N1CCN(CC(C)(C)O)[C@@H](C)C1	-3	/	/	/	/	/	/

Screens from PubChem BioAssay.
